# Tests used:
# [1] = test system: Enterococcus faecalis; assay: Antibacterial activity against clinically isolated Enterococcus faecalis RBRJ015 assessed as inhibition of bacterial growth at 50 uM measured after 48 hrs by agar well diffusion method; type: functional; conditions: read-out: IZ
# [2] = test system: Escherichia coli; assay: Antibacterial activity against clinically isolated Escherichia coli RBRJ013 assessed as inhibition of bacterial growth at 50 uM measured after 48 hrs by agar well diffusion method; type: functional; conditions: read-out: IZ
# [3] = test system: Klebsiella pneumoniae; assay: Antibacterial activity against Klebsiella pneumoniae MTCC 109 assessed as inhibition of bacterial growth at 50 uM measured after 48 hrs by agar well diffusion method; type: functional; conditions: read-out: IZ
# [4] = Selectivity index, ratio of IC50 for cytotoxicity against mouse L929 cells to MIC for antibacterial activity against clinically isolated Methicillin-resistant Staphylococcus aureus; type: toxicity, cell-based; conditions: read-out: Selectivity Index
# [5] = test system: Staphylococcus aureus; assay: Antibacterial activity against clinically isolated Staphylococcus aureus RBRJ010 assessed as inhibition of bacterial growth at 50 uM measured after 48 hrs by agar well diffusion method; type: functional; conditions: read-out: IZ
# [6] = test system: Staphylococcus aureus; assay: Antibacterial activity against clinically isolated Staphylococcus aureus RBRJ010 assessed as inhibition of bacterial growth measured after 48 hrs by broth microdilution method; type: functional
# [7] = test system: Staphylococcus aureus; assay: Antibacterial activity against clinically isolated Methicillin-resistant Staphylococcus aureus assessed as inhibition of bacterial growth measured after 48 hrs by broth microdilution method; type: functional
# [8] = test system: Staphylococcus epidermidis; assay: Antibacterial activity against Staphylococcus epidermidis MTCC 435 assessed as inhibition of bacterial growth at 50 uM measured after 48 hrs by agar well diffusion method; type: functional; conditions: read-out: IZ
# [9] = test system: Staphylococcus aureus; assay: Bactericidal activity against clinically isolated Staphylococcus aureus RBRJ010 assessed as inhibition of bacterial growth measured after 48 hrs by agar plate method; type: functional
# Summary of the method: (§1)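 MBC: 10 μL from wells showing no INT colour change after broth microdilution subcultured on drug-free Mueller Hinton agar, 48 h at 37 °C aerobically; lowest concentration with no visible growth taken as MBC (μM). Triplicate.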
# [10] = test system: Staphylococcus aureus; assay: Antibacterial activity against Staphylococcus aureus MTCC 740 assessed as inhibition of bacterial growth at 50 uM measured after 48 hrs by agar well diffusion method; type: functional; conditions: read-out: IZ
# [11] = test system: Escherichia coli; assay: Antibacterial activity against Escherichia coli MTCC 119 assessed as inhibition of bacterial growth at 50 uM measured after 48 hrs by agar well diffusion method; type: functional; conditions: read-out: IZ
# [12] = test system: Pseudomonas aeruginosa; assay: Antibacterial activity against Pseudomonas aeruginosa MTCC 424 assessed as inhibition of bacterial growth at 50 uM measured after 48 hrs by agar well diffusion method; type: functional; conditions: read-out: IZ
# [13] = test system: Klebsiella pneumoniae; assay: Antibacterial activity against clinically isolated Klebsiella pneumoniae RBRJ024 assessed as inhibition of bacterial growth at 50 uM measured after 48 hrs by agar well diffusion method; type: functional; conditions: read-out: IZ
# [14] = test system: Acinetobacter baumannii; assay: Antibacterial activity against clinically isolated Acinetobacter baumannii RBRJ027 assessed as inhibition of bacterial growth at 50 uM measured after 48 hrs by agar well diffusion method; type: functional; conditions: read-out: IZ
# [15] = test system: Staphylococcus aureus; assay: Antibacterial activity against Methicillin-resistant Staphylococcus aureus ATCC 33591 assessed as inhibition of bacterial growth at 50 uM measured after 48 hrs by agar well diffusion method; type: functional; conditions: read-out: IZ
# Summary of the method: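 Agar well diffusion on Mueller Hinton agar seeded with bacteria at 0.5 McFarland. […] Incubated 48 h at 37 °C aerobically; zone of inhibition diameter (mm) measured. Triplicate.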
# [16] = test system: Klebsiella pneumoniae; assay: Antibacterial activity against clinically isolated Klebsiella pneumoniae RBRJ019 assessed as inhibition of bacterial growth at 50 uM measured after 48 hrs by agar well diffusion method; type: functional; conditions: read-out: IZ
# [17] = test system: Staphylococcus epidermidis; assay: Bactericidal activity against Staphylococcus epidermidis MTCC 435 assessed as inhibition of bacterial growth measured after 48 hrs by agar plate method; type: functional; summary of the method: as §1
# [18] = test system: Staphylococcus aureus; assay: Antibacterial activity against Staphylococcus aureus MTCC 740 assessed as inhibition of bacterial growth measured after 48 hrs by broth microdilution method; type: functional
# [19] = test system: Staphylococcus aureus; assay: Bactericidal activity against clinically isolated Methicillin-resistant Staphylococcus aureus assessed as inhibition of bacterial growth measured after 48 hrs by agar plate method; type: functional
# [20] = test system: Staphylococcus aureus; assay: Antibacterial activity against clinically isolated Methicillin-resistant Staphylococcus aureus assessed as inhibition of bacterial growth at 50 uM measured after 48 hrs by agar well diffusion method; type: functional; conditions: read-out: IZ
# [21] = Cytotoxicity against mouse L929 cells assessed as reduction in cell viability measured after 72 hrs by MTT assay; type: toxicity, cell-based
# Summary of the method: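 L929 cells (ATCC) grown in DMEM with 10% FBS and penicillin/streptomycin at 37 °C, 5% CO2; seeded at 5 × 10^3 cells per well and exposed to serial dilutions for 72 h, paclitaxel as positive control. MTT (5 mg mL−1), formazan dissolved in DMSO, absorbance at 490 nm; viability relative to control after blank subtraction; IC50 in μM.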
# [22] = test system: Staphylococcus epidermidis; assay: Antibacterial activity against Staphylococcus epidermidis MTCC 435 assessed as inhibition of bacterial growth measured after 48 hrs by broth microdilution method; type: functional
# [23] = test system: Enterobacter cloacae; assay: Antibacterial activity against clinically isolated Enterobacter cloacae RBRJ017 assessed as inhibition of bacterial growth at 50 uM measured after 48 hrs by agar well diffusion method; type: functional; conditions: read-out: IZ
# [24] = test system: Escherichia coli; assay: Antibacterial activity against clinically isolated Escherichia coli RBRJ005 assessed as inhibition of bacterial growth at 50 uM measured after 48 hrs by agar well diffusion method; type: functional; conditions: read-out: IZ
# [25] = test system: Staphylococcus aureus; assay: Bactericidal activity against Staphylococcus aureus MTCC 740 assessed as inhibition of bacterial growth measured after 48 hrs by agar plate method; type: functional
# Summary of the method: (§2)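 MBC: aliquots from microdilution wells without colour change subcultured on drug-free Mueller Hinton agar, 48 h at 37 °C aerobically. MBC is the lowest concentration with no visible growth. Triplicate.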
# [26] = test system: Enterococcus faecalis; assay: Antibacterial activity against Enterococcus faecalis MTCC 439 assessed as inhibition of bacterial growth at 50 uM measured after 48 hrs by agar well diffusion method; type: functional; conditions: read-out: IZ
# [27] = target: T1, 4,4'-diapophytoene synthase (Staphylococcus aureus, UniProt A9JQL9); assay: Inhibition of Staphylococcus aureus CrtM
# T1 sequence (A9JQL9 whole entry): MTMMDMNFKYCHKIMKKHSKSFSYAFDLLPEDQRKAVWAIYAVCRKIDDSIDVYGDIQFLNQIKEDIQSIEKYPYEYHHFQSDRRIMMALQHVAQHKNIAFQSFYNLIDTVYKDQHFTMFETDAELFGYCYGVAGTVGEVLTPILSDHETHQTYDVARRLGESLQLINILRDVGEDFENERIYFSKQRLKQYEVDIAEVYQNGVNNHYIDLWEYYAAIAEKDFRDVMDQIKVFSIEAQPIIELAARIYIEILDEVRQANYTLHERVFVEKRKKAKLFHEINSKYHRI
# [28] = test system: Staphylococcus aureus; assay: Antibacterial activity against Methicillin-resistant Staphylococcus aureus ATCC 33591 assessed as inhibition of bacterial growth measured after 48 hrs by broth microdilution method; type: functional
# [29] = test system: Staphylococcus aureus; assay: Bactericidal activity against Methicillin-resistant Staphylococcus aureus ATCC 33591 assessed as inhibition of bacterial growth measured after 48 hrs by agar plate method; type: functional; summary of the method: as §2
Structure (SMILES),zone of inhibition at 50 µM [1],zone of inhibition at 50 µM [2],zone of inhibition at 50 µM [3],zone of inhibition at 50 µM [5],MIC [6],MIC [7],zone of inhibition at 50 µM [8],MBC [9],zone of inhibition at 50 µM [10],zone of inhibition at 50 µM [11],zone of inhibition at 50 µM [12],zone of inhibition at 50 µM [13],zone of inhibition at 50 µM [14],zone of inhibition at 50 µM [15],zone of inhibition at 50 µM [16],MIC [18],zone of inhibition at 50 µM [20],zone of inhibition at 50 µM [23],zone of inhibition at 50 µM [24],zone of inhibition at 50 µM [26],other results
Cc1ccc(C(C)C)c(OCc2cn(CCN3C(=O)C(=O)c4ccccc43)nn2)c1,18.3 mm,14.4 mm,18.3 mm,22.2 mm,15.6 µM,62.5 µM,22.7 mm,31.2 µM,20.2 mm,18.6 mm,18.2 mm,16.5 mm,13.3 mm,18.2 mm,16.4 mm,62.5 µM,20.2 mm,16.5 mm,15.2 mm,15.4 mm,selectivity ratio [4]: 4; MBC [17]: 31.2 µM; MBC [19]: 125 µM; IC50 at 72 h [21]: 250 µM; MIC [22]: 15.6 µM; MBC [25]: 125 µM
O=P(O)(O)C(CCCc1ccc(-c2ccc(Br)cc2)cc1)S(=O)(=O)O (stereo not given),,,,,,,,,,,,,,,,,,,,,Ki [27]: 0.135 µM
Cc1ccc(C(C)C)c(OCc2cn(CCCN3C(=O)C(=O)c4cc(Cl)ccc43)nn2)c1,14.1 mm,15.5 mm,14.3 mm,21.2 mm,15.6 µM,31.2 µM,18.2 mm,31.2 µM,22.1 mm,14.2 mm,13.3 mm,14.8 mm,13.2 mm,20.5 mm,15.1 mm,15.6 µM,21.3 mm,15.7 mm,15.2 mm,14.2 mm,selectivity ratio [4]: 4; MIC [28]: 62.5 µM; MBC [19]: 62.5 µM; IC50 at 72 h [21]: 125 µM; MBC [29]: 125 µM; MBC [25]: 31.2 µM
COc1ccc2c(c1)C(=O)C(=O)N2CCCn1cc(COc2cc(C)ccc2C(C)C)nn1,11.3 mm,15.4 mm,17.3 mm,23.3 mm,15.6 µM,3.9 µM,15.7 mm,31.2 µM,25.3 mm,16.5 mm,16.4 mm,17.6 mm,12.3 mm,25.3 mm,18.1 mm,62.5 µM,25.1 mm,13.5 mm,17.2 mm,12.6 mm,MIC [28]: 7.8 µM; MBC [19]: 7.8 µM; MBC [29]: 15.6 µM; MBC [25]: 125 µM
COc1ccc2c(c1)C(=O)C(=O)N2CCn1cc(COc2cc(C)ccc2C(C)C)nn1,11.3 mm,11.1 mm,15.3 mm,20.3 mm,62.5 µM,,16.4 mm,125 µM,16.2 mm,16.2 mm,11.5 mm,14.9 mm,11.4 mm,15.5 mm,14.6 mm,,15.3 mm,13.2 mm,11.5 mm,15.5 mm,

# Reference: ChEMBL document CHEMBL5357047, “The development of thymol-isatin hybrids as broad-spectrum antibacterial agents with potent anti-MRSA activity” (RSC Med Chem, 2024)
